Measured values pooled from the literature.
Compare with care: the assays were run in different laboratories.
Target: High affinity nerve growth factor receptor (NTRK1, Homo sapiens, UniProt P04629)
Effect on: enzyme activity
Action: inhibitor

SMILES | method | concentration | inhibition [%]
COc1cc2nccc(Oc3ccc(NC(=O)c4c5n(n(-c6ccc(F)cc6)c4=O)CCCC5)cc3)c2cc1OC | – | 0.1 µM | 63
O=C(Nc1ccc(C(F)(F)F)cc1)Nc1cccc(C(=O)Nc2ccc3[nH]ncc3c2)c1 | FRET | 1 µM | 74
CCN(CC)CCNC(=O)c1c(C)[nH]c(/C=C2\C(=O)Nc3ccc(F)cc32)c1C | – | 10 µM | 99
CC/C(=N\NC(=O)NCc1cccc(O)c1)c1ccc(O)c(C)c1O | – | 0.1 µM | 3.3
CN(C)C1CCN(CC#Cc2nn(C3CCCC3)c3nc(NCc4ccccc4)ncc23)C1 (stereo not shown) | FRET | 0.1 µM | 6
CNCc1ccc(-c2cc(-c3nc(-c4ccc(S(=O)(=O)C(C)C)cc4)cnc3N)on2)cc1 | – | 2 µM | 32
O=C(Nc1ccc(C(F)(F)F)cc1)Nc1cccc(C(=O)Nc2ccc3[nH]nc(-c4ccccc4)c3c2)c1 | FRET | 1 µM | 17
CNC(=O)c1cc(Oc2ccc(NC(=O)Nc3ccc(Cl)c(C(F)(F)F)c3)cc2)ccn1 | – | 0.3 µM | 36
C=CC(=O)Nc1cc(Nc2nccc(Nc3cc(Cl)c(F)cc3C(C)(C)O)n2)c(OC)cc1N1CC[C@@H](N(C)C)C1 | – | 1 µM | 51
O=C(Nc1ccc(OC(F)(F)F)cc1)Nc1cccc(C(=O)Nc2ccc3[nH]ncc3c2)c1 | FRET | 1 µM | 69.2
Cc1ccc(Nc2nccc(N(C)c3ccc4c(C)n(C)nc4c3)n2)cc1S(N)(=O)=O | – | 10 µM | 79
CN1CCN(CC(=O)Nc2cccc(C(=O)Nc3ccc4[nH]ncc4c3)c2)CC1 | FRET | 1 µM | 14.1
COc1cc2ncnc(Nc3ccc(Oc4ccccc4)cc3C)c2cc1OC | – | 1 µM | 9
